What was measured:
MOLT-4 = assay: Cytotoxicity against human MOLT4 cells after 24 hrs by SRB assay; format: functional; conditions: MOLT-4, 24 h
Summary of the method: (§1)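 NCI 60-line screen. Cells in RPMI 1640 with 5% FBS and 2 mM L-glutamine, seeded at 5,000–40,000 cells/well by doubling time, then incubated 24 h at 37 °C, 5% CO2 before dosing. Time-zero plates fixed with TCA at drug addition. DMSO stocks diluted in medium with gentamicin to five concentrations, […]. Protein read by SRB staining. GI50, TGI and LC50 derived relative to control and time-zero.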

EKVX [1] = assay: (§2) Cytotoxicity against human EKVX cells after 24 hrs by SRB assay; format: functional; summary of the method: as §1
HOP-92 = assay: Cytotoxicity against human HOP92 cells after 24 hrs by SRB assay; format: functional; conditions: HOP-92, 24 h; summary of the method: as §1
HCT-116 [2] = assay: (§3) Cytotoxicity against human HCT116 cells after 24 hrs by SRB assay; format: functional; conditions: HCT-116, 24 h; summary of the method: as §1
SW-620 = assay: Cytotoxicity against human SW620 cells after 24 hrs by SRB assay; format: functional; conditions: SW-620, 24 h
Summary of the method: (§4)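 NCI 60-cell screen. Cells are grown in RPMI 1640 with 5% FBS and 2 mM L-glutamine and seeded at 5,000–40,000 cells/well according to doubling time. They are preincubated 24 h at 37 °C in 5% CO2, and Tz plates are TCA-fixed at drug addition. Drug stock is in DMSO, diluted in medium with gentamicin, and tested at five concentrations (100, 10, 1.0, 0.1, […]). Protein is read by SRB staining. GI50, TGI and LC50 are derived relative to time-zero and control wells.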

SF-268 = assay: Cytotoxicity against human SF268 cells after 24 hrs by SRB assay; format: functional; conditions: SF-268, 24 h; summary of the method: as §1
LOX IMVI [3] = assay: (§5) Cytotoxicity against human LOXIMVI cells after 24 hrs by SRB assay; format: functional; summary of the method: as §1
SK-MEL-5 = assay: Cytotoxicity against human SK-MEL-5 cells after 24 hrs by SRB assay; format: functional; conditions: SK-MEL-5, 24 h; summary of the method: as §1
UACC-257 [4] = assay: (§6) Cytotoxicity against human UACC257 cells after 24 hrs by SRB assay; format: functional; conditions: UACC-257, 24 h; summary of the method: as §4
UACC-62 [5] = assay: (§7) Cytotoxicity against human UACC62 cells after 24 hrs by SRB assay; format: functional; conditions: UACC-62, 24 h; summary of the method: as §4
M14 = assay: Cytotoxicity against human M14 cells after 24 hrs by SRB assay; format: functional; conditions: M14, 24 h; summary of the method: as §1
OVCAR-3 = assay: Cytotoxicity against human OVCAR3 cells after 24 hrs by SRB assay; format: functional; conditions: OVCAR-3, 24 h; summary of the method: as §1
NCI/ADR-RES = assay: Cytotoxicity against human NCI/ADR-RES cells after 24 hrs by SRB assay; format: functional; summary of the method: as §1
ACHN = assay: Cytotoxicity against human ACHN cells after 24 hrs by SRB assay; format: functional; summary of the method: as §1
RXF 393 = assay: Cytotoxicity against human RXF393 cells after 24 hrs by SRB assay; format: functional; conditions: RXF 393, 24 h; summary of the method: as §1
SN12C = assay: Cytotoxicity against human SN12C cells after 24 hrs by SRB assay; format: functional; summary of the method: as §1
[6] = Cytotoxicity against human Hs 578T cells after 24 hrs by SRB assay; format: functional; summary of the method: as §1
SR = assay: Cytotoxicity against human SR cells after 24 hrs by SRB assay; format: cell-based
Summary of the method: (§8)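 NCI 60-cell-line screen: cells grown in RPMI 1640 with 5% FBS and 2 mM L-glutamine, seeded at 5,000–40,000 cells/well by doubling time, and preincubated 24 h at 37 °C in 5% CO2. Time-zero plates were TCA-fixed. DMSO stocks were diluted in medium with gentamicin to five concentrations (100, 10, 1.0, 0.1, […]). Protein was read by SRB, and GI50, TGI and LC50 were derived against time-zero.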

HL-60 = assay: Cytotoxicity against human HL60 cells after 24 hrs by SRB assay; format: cell-based; conditions: hl-60, 24 h
Summary of the method: (§9)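 NCI 60-cell screen. Cells grown in RPMI 1640 with 5% FBS and 2 mM L-glutamine, seeded at 5,000–40,000 cells/well, preincubated 24 h at 37 °C in 5% CO2. Drug stock in DMSO, diluted in medium with gentamicin; five final concentrations, 100, 10, 1.0, 0.1 and […]. Time-zero plates were TCA-fixed. Protein read by SRB staining; GI50, TGI and LC50 taken relative to time-zero.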

EKVX [7] = assay: as §2; format: cell-based; summary of the method: as §9
HOP-62 = assay: Cytotoxicity against human HOP62 cells after 24 hrs by SRB assay; format: cell-based; conditions: hop-62, 24 h; summary of the method: as §9
NCI-H23 = assay: Cytotoxicity against human NCI-H23 cells after 24 hrs by SRB assay; format: cell-based; conditions: nci-h23, 24 h; summary of the method: as §9
NCI-H522 = assay: Cytotoxicity against human NCI-H522 cells after 24 hrs by SRB assay; format: cell-based; conditions: nci-h522, 24 h; summary of the method: as §9
HCT-116 [8] = assay: as §3; format: cell-based; conditions: hct-116, 24 h; summary of the method: as §9
HT-29 = assay: Cytotoxicity against human HT-29 cells after 24 hrs by SRB assay; format: cell-based; conditions: ht-29, 24 h; summary of the method: as §9
HCC 2998 = assay: Cytotoxicity against human HCC2998 cells after 24 hrs by SRB assay; format: cell-based; conditions: hcc 2998, 24 h; summary of the method: as §9
SF-539 = assay: Cytotoxicity against human SF539 cells after 24 hrs by SRB assay; format: cell-based; conditions: sf-539, 24 h; summary of the method: as §9
SNB-75 = assay: Cytotoxicity against human SNB75 cells after 24 hrs by SRB assay; format: cell-based; conditions: snb-75, 24 h; summary of the method: as §8
LOX IMVI [9] = assay: as §5; format: cell-based; summary of the method: as §9
RPMI-8226 = assay: Cytotoxicity against human RPMI8226 cells after 24 hrs by SRB assay; format: functional; conditions: RPMI-8226, 24 h; summary of the method: as §1
CCRF-CEM = assay: Cytotoxicity against human CCRF-CEM cells after 24 hrs by SRB assay; format: functional; summary of the method: as §1
UACC-257 [10] = assay: as §6; format: cell-based; conditions: uacc-257, 24 h; summary of the method: as §8
UACC-62 [11] = assay: as §7; format: cell-based; conditions: uacc-62, 24 h; summary of the method: as §8
CAKI-1 = assay: Cytotoxicity against human CAKI-1 cells after 24 hrs by SRB assay; format: cell-based; conditions: caki-1, 24 h; summary of the method: as §9
MCF7 = assay: Cytotoxicity against human MCF7 cells after 24 hrs by SRB assay; format: cell-based; conditions: mcf7, 24 h; summary of the method: as §9
MDA-MB-468 = assay: Cytotoxicity against human MDA-MB-468 cells after 24 hrs by SRB assay; format: cell-based; conditions: mda-mb-468, 24 h; summary of the method: as §9
SK-OV-3 = assay: Cytotoxicity against human SKOV3 cells after 24 hrs by SRB assay; format: functional; conditions: SK-OV-3, 24 h; summary of the method: as §1

## O=C(/C=C/c1cc2ccccc2[nH]c1=O)c1ccc(O)cc1
MOLT-4
  GI50: 3.04 µM
  TGI: 9.91 µM
EKVX [1]
  GI50: 13.4 µM
  TGI: 27.2 µM
HOP-92
  GI50: 3.26 µM
  TGI: 23.2 µM
HCT-116 [2]
  GI50: 1.94 µM
  TGI: 4.38 µM
SW-620
  GI50: 1.89 µM
  TGI: 4.45 µM
SF-268
  GI50: 3.76 µM
  TGI: 23.3 µM
LOX IMVI [3]
  GI50: 2.47 µM
  TGI: 12.7 µM
SK-MEL-5
  GI50: 3.98 µM
  TGI: 13.3 µM
UACC-257 [4]
  GI50: 3.87 µM
  TGI: 16 µM
UACC-62 [5]
  GI50: 2.88 µM
  TGI: 8.73 µM
M14
  GI50: 2.6 µM
  TGI: 6.57 µM
OVCAR-3
  GI50: 3.22 µM
  TGI: 11.8 µM
NCI/ADR-RES
  GI50: 2.9 µM
  TGI: > 100 µM
ACHN
  GI50: 2.67 µM
  TGI: 8.86 µM
RXF 393
  GI50: 1.65 µM
  TGI: 3.23 µM
SN12C
  GI50: 3.48 µM
  TGI: 16 µM
[6]
  GI50: 6.15 µM
  TGI: > 100 µM
SR
  LC50: > 100 µM
HL-60
  LC50: > 100 µM
EKVX [7]
  LC50: 55.2 µM
HOP-62
  LC50: 85.2 µM
NCI-H23
  LC50: > 100 µM
NCI-H522
  LC50: 6.36 µM
HCT-116 [8]
  LC50: 9.91 µM
HT-29
  LC50: 41.4 µM
HCC 2998
  LC50: 59.6 µM
SF-539
  LC50: 61.674 µM
SNB-75
  LC50: 55 µM
LOX IMVI [9]
  LC50: > 100 µM
RPMI-8226
  GI50: 3.2 µM
  TGI: 24.8 µM
CCRF-CEM
  GI50: 2.38 µM
  TGI: > 100 µM
UACC-257 [10]
  LC50: 47.9 µM
UACC-62 [11]
  LC50: 39.6 µM
CAKI-1
  LC50: > 100 µM
MCF7
  LC50: 82.9 µM
MDA-MB-468
  LC50: 19.8 µM

## O=C(/C=C/c1cc2ccccc2[nH]c1=O)c1ccc(Cl)cc1
MOLT-4
  GI50: 3.11 µM
  TGI: > 100 µM
EKVX [1]
  GI50: 4.92 µM
  TGI: > 100 µM
HOP-92
  GI50: 5.74 µM
  TGI: 50.5 µM
HCT-116 [2]
  GI50: 3.26 µM
  TGI: 14.8 µM
SW-620
  GI50: 3.38 µM
  TGI: 12.1 µM
SF-268
  GI50: 7.15 µM
  TGI: 63.1 µM
LOX IMVI [3]
  GI50: 3.26 µM
  TGI: 22.1 µM
SK-MEL-5
  GI50: 18.9 µM
  TGI: > 100 µM
UACC-257 [4]
  GI50: 7.78 µM
  TGI: 46.9 µM
UACC-62 [5]
  GI50: 5.71 µM
  TGI: 54.3 µM
M14
  GI50: 7.54 µM
  TGI: 39.7 µM
OVCAR-3
  GI50: 5.9 µM
  TGI: 30.9 µM
NCI/ADR-RES
  GI50: 4 µM
  TGI: 23.6 µM
SK-OV-3
  TGI: > 100 µM
ACHN
  GI50: 7.27 µM
  TGI: 27.4 µM
RXF 393
  GI50: 4.32 µM
  TGI: 29.9 µM
SN12C
  GI50: 8.16 µM
  TGI: > 100 µM
[6]
  GI50: 11.1 µM
  TGI: > 100 µM
SR
  LC50: > 100 µM
HL-60
  LC50: > 100 µM
EKVX [7]
  LC50: > 100 µM
HOP-62
  LC50: > 100 µM
NCI-H23
  LC50: > 100 µM
NCI-H522
  LC50: 47.2 µM
HCT-116 [8]
  LC50: 66.5 µM
HT-29
  LC50: > 100 µM
HCC 2998
  LC50: 59.6 µM
SF-539
  LC50: 74.2 µM
SNB-75
  LC50: > 100 µM
LOX IMVI [9]
  LC50: > 100 µM
RPMI-8226
  GI50: 2.23 µM
  TGI: 16.1 µM
CCRF-CEM
  GI50: 3.5 µM
  TGI: > 100 µM
UACC-257 [10]
  LC50: > 100 µM
UACC-62 [11]
  LC50: > 100 µM
CAKI-1
  LC50: 6.8 µM
MCF7
  LC50: > 100 µM
MDA-MB-468
  LC50: 53.2 µM

— ChEMBL document CHEMBL2086296, “Synthesis of novel quinoline-2-one based chalcones of potential anti-tumor activity” (Eur J Med Chem, 2012)
